The species entered for assay [1] is Rattus norvegicus. Put plainly: Effective dose in rat. The format is functional. Summed up:
(§1)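 Rats trained on a two-lever FR50 food-reinforced task to discriminate LSD tartrate (0.08 mg/kg, ip, 30 min pre-session) from saline. Test drugs were given ip in 0.9% saline, 1 mL/kg, 30 min before extinction test sessions ended at 50 presses; failure within 5 min was scored as disruption. Quantal %SDL per dose. ED50 with 95% CI by Litchfield–Wilcoxon log-probit, not calculated if ≥50% disrupted.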

Assay [2] addresses T1, 5-hydroxytryptamine receptor 1A (Rattus norvegicus, UniProt P19327).
T1 sequence (P19327 whole entry): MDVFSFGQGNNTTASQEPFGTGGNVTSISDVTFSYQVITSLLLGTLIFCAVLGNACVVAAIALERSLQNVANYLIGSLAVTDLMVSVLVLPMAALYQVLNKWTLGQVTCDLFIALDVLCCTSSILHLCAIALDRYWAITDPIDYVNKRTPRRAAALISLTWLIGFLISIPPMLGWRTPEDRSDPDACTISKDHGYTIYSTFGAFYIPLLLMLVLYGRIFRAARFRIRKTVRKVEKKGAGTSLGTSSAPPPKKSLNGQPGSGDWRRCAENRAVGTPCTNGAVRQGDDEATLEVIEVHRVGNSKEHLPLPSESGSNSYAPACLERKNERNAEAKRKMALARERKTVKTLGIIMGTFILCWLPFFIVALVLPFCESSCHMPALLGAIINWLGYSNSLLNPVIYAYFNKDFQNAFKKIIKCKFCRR
The assay is described as follows: Tested for the binding affinity against the site labelled by the 5-hydroxytryptamine 1A receptor agonist [3H]- 8-OH-DPAT. Summed up: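 [3H]-8-OH-DPAT binding in rat brain homogenate (frontal cortex or hippocampus) in 50 mM Tris HCl pH 7.4 with EDTA, ascorbate and pargyline; 200–400 μg protein. 15 min at 37 °C, then GF/C filtration. Nonspecific binding defined by 10 μM 5-HT. Triplicates, scintillation counting.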

Assay [3] addresses T2, Serotonin receptor 2a and 2c (5HT2A and 5HT2C) (Rattus norvegicus, UniProt P08909+P14842). Put plainly: Tested for the binding affinity against the site labelled by the 5-hydroxytryptamine 2A receptor - 5-hydroxytryptamine 2C receptor antagonist [3H] ketanserin. The format is protein assay. Put shortly: (§2)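 Rat frontal cortex homogenate in 50 mM Tris HCl pH 7.4 with 0.5 mM EDTA, 0.1% ascorbate, pargyline and 5.7 mM CaCl2; 200–400 μg protein. […] Nonspecific binding defined by 10 μM cinanserin. Triplicate determinations, scintillation counting.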

For assay [4], the target named is T2, Serotonin receptor 2a and 2c (5HT2A and 5HT2C). The assay is described as follows: Tested for the binding affinity against the site labelled by the 5-hydroxytryptamine 2A receptor - 5-hydroxytryptamine 2C receptor agonist [125I]- - (+/-)DOI. The format is protein assay. Summed up:
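Rat frontal cortex homogenate, pooled and preincubated twice at 37 °C. Buffer was 50 mM Tris HCl pH 7.4 with 0.5 mM EDTA, 0.1% ascorbate, pargyline and MgCl2; 200–400 μg protein. 0.1 nM [125I]DOI was competed by 8–10 test concentrations, 15 min at 37 °C, then GF/C filtration. Nonspecific binding defined by 10 μM cinanserin. Triplicates, gamma counting.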

The target is the same in assay [5]. The assay is described as follows: Tested for the binding affinity against the site labelled by the 5-hydroxytryptamine 2A receptor - 5-hydroxytryptamine 2C receptor antagonist [3H]- ketanserin. The format is protein assay. Put shortly: as §2
Assay [6] is filed under the species Rattus norvegicus. The assay is described as follows: The percentage of rats selecting the drug lever at each dose. The format is functional. Put shortly: as §1

Several values for one entry are separate records, joined by “and”; a condition that tells them apart may be missing. Equal values may be shown once.

For `COc1cc(CC(C)N)c(OC)cc1Br` (centres undefined) [BROLAMFETAMINE], in the assay listed under Rattus norvegicus [1], the 50% effect level (ED50) was put at a dose of 1.12 µmol/kg.

`COc1cc(C(F)(F)F)c(OC)cc1CCN`: the Ki (in general, the dissociation constant of the complex between target and ligand, obtained from inhibition or displacement) is 3420 nM in assay [2], 74.5 nM in assay [3] and 1.1 nM in assay [4]. It took a dose of 0.82 µmol/kg to reach the 50% effect level in the assay filed under Rattus norvegicus [1] (ED50).

With `COc1cc(CCN)c(OC)cc1I`, the inhibitory constant (Ki) in assay [4] is listed as 1.9 nM; in assay [5] it was 80.9 nM. Also, the 50% effective dose (ED50) (in general, the midpoint of the dose-response relation) in the assay listed under Rattus norvegicus [1] turned out to be 1.04 µmol/kg.

Consider `COc1cc(CC(C)N)c(OC)cc1I` (centres undefined), for which the ED50 in the assay listed under Rattus norvegicus [1] came out at 0.97 µmol/kg. The SDL in the assay listed under Rattus norvegicus [6] is 80% [middle of 4 runs].

In the case of `COc1cc(C(F)(F)F)c(OC)cc1CC(C)N` (centres undefined), the Ki in assay [2] turned out to be 2220 nM; in assay [4] it was 1.5 nM; in assay [5], 33 nM. The SDL in the assay filed under Rattus norvegicus [6] was 62.5% and 80% and 100%.

For the origin of these results see ChEMBL document CHEMBL1127290, “1-(2,5-Dimethoxy-4-(trifluoromethyl)phenyl)-2-aminopropane: a potent serotonin 5-HT2A/2C agonist” (J Med Chem, 1994).
